Key:
Homo sapiens [1] = assay: Cmax in tuberculosis patient at 750 mg, po coadministered with 450 mg, po rifampin; assay type: ADME, organism-based; set-up: dose 750 mg, route oral; settings: in vivo
Summary of the method: (§1)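 Plasma was sampled predose and at 1–12 h (nine points). Assay: spiked with internal standard, chloroform extraction, derivatization, HPLC-UV at 215 nm, LLOQ 0.05 mg/liter. Noncompartmental analysis: Cmax and Tmax observed, t1/2 = 0.693/β, AUC0-24 by linear-log trapezoid.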

[2] = Tmax in tuberculosis patient at 750 mg, po coadministered with 450 mg, po rifampin; assay type: ADME, organism-based; settings: human, in vivo; summary of the method: as §1
Homo sapiens [3] = assay: Cmax in tuberculosis patient at 750 mg, po coadministered with 600 mg, po rifampin; assay type: ADME, organism-based; set-up: dose 750 mg, route oral; settings: in vivo; summary of the method: as §1
[4] = AUC (0 to 24 hrs) in tuberculosis patient at 750 mg, po coadministered with 600 mg, po rifampin; assay type: ADME, organism-based; set-up: time < 24 hr, dose 750 mg, route oral; settings: human, plasma; summary of the method: as §1
[5] = Half life in tuberculosis patient at 750 mg, po coadministered with 450 mg, po rifampin; assay type: ADME, organism-based; settings: human, in vivo; summary of the method: as §1
[6] = Tmax in tuberculosis patient at 750 mg, po coadministered with 600 mg, po rifampin; assay type: ADME, organism-based; settings: human, in vivo; summary of the method: as §1
[7] = AUC (0 to 24 hrs) in tuberculosis patient at 750 mg, po coadministered with 450 mg, po rifampin; assay type: ADME, organism-based; set-up: dose 750 mg, time < 24 hr, route oral; settings: human, plasma; summary of the method: as §1
[8] = Half life in tuberculosis patient at 750 mg, po coadministered with 600 mg, po rifampin; assay type: ADME, organism-based; settings: human, in vivo; summary of the method: as §1
[9] = AUC (0 to 24 hrs) in tuberculosis patient at 1500 mg, po coadministered with 450 mg, po rifampin; assay type: ADME, organism-based; set-up: time < 24 hr, dose 1500 mg, route oral; settings: human, plasma
Summary of the method: (§2)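 Venous plasma was drawn predose and at 1, 1.5, 2, 2.5, 3, 4, 6 and 12 h. Assay: solid-phase extraction, HPLC-UV at 266 nm, LLOQ 0.1 mg/liter. Cmax and Tmax were observed values; noncompartmental analysis gave t1/2 as 0.693/β and AUC0-24 by linear-log trapezoid with C24 extrapolated.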

[10] = Half life in tuberculosis patient at 1500 mg, po coadministered with 600 mg, po rifampin; assay type: ADME, organism-based; settings: human, in vivo; summary of the method: as §2
[11] = AUC (0 to 24 hrs) in tuberculosis patient at 1500 mg, po coadministered with 600 mg, po rifampin; assay type: ADME, organism-based; set-up: dose 1500 mg, time < 24 hr, route oral; settings: human, plasma; summary of the method: as §2
[12] = Cmax in tuberculosis patient at 1500 mg, po coadministered with 450 mg, po rifampin; assay type: ADME, organism-based; set-up: dose 1500 mg, route oral; settings: human, in vivo; summary of the method: as §2
[13] = Tmax in tuberculosis patient at 1500 mg, po coadministered with 450 mg, po rifampin; assay type: ADME, organism-based; settings: human, in vivo; summary of the method: as §2
[14] = Tmax in tuberculosis patient at 1500 mg, po coadministered with 600 mg, po rifampin; assay type: ADME, organism-based; settings: human, in vivo; summary of the method: as §2
[15] = Half life in tuberculosis patient at 1500 mg, po coadministered with 450 mg, po rifampin; assay type: ADME, organism-based; settings: human, in vivo; summary of the method: as §2
[16] = Cmax in tuberculosis patient at 1500 mg, po coadministered with 600 mg, po rifampin; assay type: ADME, organism-based; set-up: dose 1500 mg, route oral; settings: human, in vivo; summary of the method: as §2
[17] = Tmax in tuberculosis patient at 450 mg, po; assay type: ADME, organism-based; settings: human, in vivo
Homo sapiens [18] = assay: Tmax in tuberculosis patient assessed as desacetylrifampin level at 450 mg, po; assay type: ADME, organism-based; settings: in vivo
clinical [19] = settings: human, plasma, po, 450 mg
[20] = Apparent clearance in tuberculosis patient at 450 mg, po; assay type: ADME, organism-based; settings: human, in vivo
clinical [21] = settings: human, plasma, po, 600 mg
Homo sapiens [22] = assay: Tmax in tuberculosis patient at 600 mg, po; assay type: ADME, organism-based; settings: in vivo
[23] = Apparent clearance in tuberculosis patient at 600 mg, po; assay type: ADME, organism-based; settings: human, in vivo
[24] = Cmax in human tuberculosis patient at 600 mg, po; settings: in vivo
Homo sapiens [25] = assay: Tmax in tuberculosis patient assessed as desacetylrifampin level at 600 mg, po; assay type: ADME, organism-based; settings: in vivo
[26] = Apparent volume of distribution in tuberculosis patient at 450 mg, po; assay type: ADME, organism-based; settings: human, in vivo, read-out: Vc/F
[27] = Apparent volume of distribution in tuberculosis patient at 600 mg, po; assay type: ADME, organism-based; settings: human, in vivo, read-out: Vc/F

Compound: CC[C@@H](CO)NCCN[C@@H](CC)CO [ETHAMBUTOL]
- Cmax (Homo sapiens [1]): 2.4 h
- Tmax [2]: 2.5 h
- Cmax (Homo sapiens [3]): 2.3 h
- AUC(0-t) at 24 h [4]: 14700 ng·h/mL
- half-life [5]: 4.2 h
- Tmax [6]: 2.5 h
- AUC(0-t) at 24 h [7]: 14400 ng·h/mL
- half-life [8]: 4.6 h

Compound: NC(=O)c1cnccn1 [PYRAZINAMIDE]
- AUC(0-t) at 24 h [9]: 473000 ng·h/mL
- half-life [10]: 6.9 h
- AUC(0-t) at 24 h [11]: 514000 ng·h/mL
- Cmax [12]: 43800 ng/mL
- Tmax [13]: 2.75 h
- Tmax [14]: 2.5 h
- half-life [15]: 6.6 h
- Cmax [16]: 46000 ng/mL

Compound: CO[C@H]1/C=C/O[C@@]2(C)Oc3c(C)c(O)c4c(O)c(c(/C=N/N5CCN(C)CC5)c(O)c4c3C2=O)NC(=O)/C(C)=C\C=C\[C@H](C)[C@H](O)[C@@H](C)[C@@H](O)[C@@H](C)[C@H](OC(C)=O)[C@@H]1C [RIFAMPIN]
- Tmax [17]: 2 h
- Tmax (Homo sapiens [18]): 4 h
- AUC(0-t) at 24 h (clinical [19]): 48500 ng·h/mL
- CL/F [20]: 153 mL/min
- AUC(0-t) at 24 h (clinical [21]): 79700 ng·h/mL
- Tmax (Homo sapiens [22]): 1 h
- CL/F [23]: 125 mL/min
- Cmax [24]: 15600 ng/mL
- Tmax (Homo sapiens [25]): 4 h
- Vd/F [26]: 25.3 L
- Vd/F [27]: 23.3 L

— ChEMBL document CHEMBL1150797 (Antimicrob Agents Chemother, 2007)
